From ChEMBL document CHEMBL1153099, “2,4-Diaryl-4,6,7,8-tetrahydroquinazolin-5(1H)-one derivatives as anti-HBV agents targeting at capsid assembly” (Bioorg Med Chem Lett, 2010)

Key:
[1] = system: Hepatitis B virus; assay: Antiviral activity against HBV infected in human HepG2.2.15 cells assessed as inhibition of viral DNA replication; type: functional, organism-based, HepG2 2.2.15
In short: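 HepG2.2.15 cells, which secrete virus-like particles. Reference anti-HBV agents were run as positive controls. IC50 is the mean of three experiments. A compound with no activity at its maximum nontoxic concentration was scored as not active.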

[2] = Cytotoxicity against human HepG2(2.2.15) cells; type: cell-based
In short: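 Viability of HepG2.2.15 cells was read after 48 h of compound exposure. Cytotoxic IC50 is the mean of three experiments.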

[3] = Therapeutic index, ratio of IC50 for human HepG2(2.2.15) cells to IC50 for HBV; type: cell-based; settings: read-out: Ratio IC50
[4] = Hepatitis B virus, HepG2 2.2.15, read-out: IC50

IC50 ([1]; hepg2 2.2.15)	IC50 [1, 4] [µM]	SMILES	IC50 [2] [µM]	selectivity ratio [3]
Not Active		O=C1CCCC2=C1C(c1ccc(F)cc1Cl)N=C(c1ccco1)N2 (centres undefined)	717	
	0.44	CC1(C)CC(=O)C2=C(C1)NC(c1cccnc1)=NC2c1ccc(F)cc1Cl (centres undefined)	624	1420
	26.2	CC1(C)CC(=O)C2=C(C1)NC(c1cccnc1)=NC2c1ccccc1Cl (centres undefined)	67.3	2.56
	6.6	O=C1CCCC2=C1C(c1ccccc1)N=C(c1ccccn1)N2 (centres undefined)	571	86.6
Not Active		O=C1CCCC2=C1C(c1ccccc1)N=C(c1cccnc1)N2 (centres undefined)	369	
	8.75	O=C1CCCC2=C1C(c1ccc(F)cc1Cl)N=C(c1nccs1)N2 (centres undefined)	47.7	5.73
	2.3	O=C1CCCC2=C1C(c1ccc(F)cc1Cl)N=C(c1cnccn1)N2 (centres undefined)	777	338
Not Active		CC1(C)CC(=O)C2=C(C1)NC(c1c(F)cc(F)cc1F)=NC2c1ccc(F)cc1Cl (centres undefined)	5.6	
Not Active		O=C1CCCC2=C1C(c1ccc(F)cc1)N=C(c1ccccn1)N2 (centres undefined)	516	
	25.1	O=C1CCCC2=C1C(c1ccc(F)cc1Cl)N=C(c1cccnc1)N2 (centres undefined)	82.8	
	4.92	CC1(C)CC(=O)C2=C(C1)NC(c1ccncc1)=NC2c1ccc(F)cc1Cl (centres undefined)	135	27.3
	1.1	O=C1CCCC2=C1C(c1ccc(F)cc1Cl)N=C(c1ncccc1F)N2 (centres undefined)	1370	1240
Not Active		O=C1CCCC2=C1C(c1ccc(F)cc1Cl)N=C(c1c(F)cc(F)cc1F)N2 (centres undefined)	123	
	25.3	CC1(C)CC(=O)C2=C(C1)NC(c1cccnc1)=NC2c1ccc(F)cc1 (centres undefined)	145	5.73
Not Active		O=C1CCCC2=C1C(c1ccccc1Cl)N=C(c1cnccn1)N2 (centres undefined)	1470	
	1.05	CC1(C)CC(=O)C2=C(C1)NC(c1ncc(F)cc1F)=NC2c1ccc(F)cc1Cl (centres undefined)	41.2	39.2
	3.12	CC1(C)CC(=O)C2=C(C1)NC(c1nccs1)=NC2c1ccc(F)cc1Cl (centres undefined)	57	19.2
Not Active		CC1(C)CC(=O)C2=C(C1)NC(c1cnccn1)=NC2c1ccccc1Cl (centres undefined)	623	
	0.78	COC(=O)C1=C(C)NC(c2ncc(F)cc2F)=N[C@H]1c1ccc(F)cc1Cl	567	
	14.2	CC1(C)CC(=O)C2=C(C1)NC(c1cnccn1)=NC2c1ccc(F)cc1Cl (centres undefined)	773	54.5
Not Active		CC1(C)CC(=O)C2=C(C1)NC(c1ncccc1F)=NC2c1ccc(F)cc1Cl (centres undefined)	371	
Not Active		O=C1CCCC2=C1C(c1ccccc1Cl)N=C(c1cccnc1)N2 (centres undefined)	1120	
	16.5	O=C1CCCC2=C1C(c1ccc(F)cc1Cl)N=C(c1ccncc1)N2 (centres undefined)	142	8.6
	22.4	CC1(C)CC(=O)C2=C(C1)NC(c1cccnc1)=NC2c1ccccc1 (centres undefined)	173	7.74
Not Active		O=C1CCCC2=C1C(c1ccccc1Cl)N=C(c1ccccn1)N2 (centres undefined)	589	
	4.3	O=C1CCCC2=C1C(c1ccc(F)cc1Cl)N=C(c1ccccn1)N2 (centres undefined)	620	144
Not Active		O=C1CCCC2=C1C(c1ccc(F)cc1)N=C(c1cccnc1)N2 (centres undefined)	280	
	0.22	Nc1ccn([C@@H]2CS[C@H](CO)O2)c(=O)n1 [LAMIVUDINE]		
